In ChEMBL document CHEMBL1944511, “Bakuchiol derivatives as novel and potent cytotoxic agents: a report” (Eur J Med Chem, 2012):

Tests used:
Type in all cases: functional
[1] = tested on: A549; assay: Growth inhibition of human A549 cells at 20 uM after 48 hrs by sulpharhodamine B assay; settings: A549, 48 h, read-out: GI
Procedure, shortened: (§1)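 This is the SRB protein-stain assay on adherent cells in RPMI-1640/MEM with 10% FCS. Each compound in DMSO (vehicle <0.2%) was applied at a single fixed concentration for 48 h. Cells were fixed with TCA and stained with SRB, and the dye was solubilised in Tris and read at 570/620 nm. Percent growth inhibition is relative to vehicle-treated controls, reported as mean ± SD of three experiments run in triplicate.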

[2] = tested on: PC-3; assay: Growth inhibition of human PC3 cells at 20 uM after 48 hrs by sulpharhodamine B assay; settings: PC-3, 48 h, read-out: GI; procedure, shortened: as §1
[3] = tested on: OVCAR-5; assay: Growth inhibition of human OVCAR5 cells at 20 uM after 48 hrs by sulpharhodamine B assay; settings: OVCAR-5, 48 h, read-out: GI
Procedure, shortened: (§2)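 Cells grown at 37 °C, 5% CO2 in RPMI-1640/MEM with 10% FCS and penicillin/streptomycin, then seeded in 96-well plates and allowed to adhere overnight. Compound was added in DMSO (vehicle <0.2% in untreated controls) and incubated 48 h. Cells were fixed with ice-cold TCA, stained with 0.4% SRB in 1% acetic acid, and the dye solubilised in 10 mM Tris-base. OD read at 570 nm (reference 620 nm).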

[4] = tested on: IMR-32; assay: Growth inhibition of human IMR32 cells at 20 uM after 48 hrs by sulpharhodamine B assay; settings: IMR-32, 48 h, read-out: GI; procedure, shortened: as §1
[5] = tested on: HeLa; assay: Growth inhibition of human HeLa cells at 20 uM after 48 hrs by sulpharhodamine B assay; settings: read-out: GI; procedure, shortened: as §2
[6] = tested on: THP-1; assay: Growth inhibition of human THP1 cells at 20 uM after 48 hrs by sulpharhodamine B assay; settings: THP-1, 48 h, read-out: GI
Procedure, shortened: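 Cells grown in RPMI-1640/MEM with 10% FCS, penicillin/streptomycin, 37 °C, 5% CO2. Seeded in 96-well plates, allowed to adhere overnight, then exposed 48 h to analogs in DMSO (vehicle <0.2% in controls). TCA-fixed, stained with 0.4% SRB in 1% acetic acid, dye solubilized in 10 mM Tris base, OD 570 nm (ref 620 nm). Mean ± SD of three experiments run in triplicate.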

[7] = tested on: DU-145; assay: Growth inhibition of human DU145 cells at 20 uM after 48 hrs by sulpharhodamine B assay; settings: DU-145, 48 h, read-out: GI; procedure, shortened: as §1
[8] = tested on: HCT-15; assay: Growth inhibition of human HCT15 cells at 20 uM after 48 hrs by sulpharhodamine B assay; settings: HCT-15, 48 h, read-out: GI; procedure, shortened: as §1

## O=c1[nH]cc(F)c(=O)[nH]1 [FLUOROURACIL]
[1]
  inhibition of growth at 20 µM: 76%
[2]
  inhibition of growth at 20 µM: 75%
[3]
  inhibition of growth at 20 µM: 75%
[4]
  inhibition of growth at 20 µM: 79%
[5]
  inhibition of growth at 20 µM: 71%
[6]
  inhibition of growth at 20 µM: 85%
[7]
  inhibition of growth at 20 µM: 75%
[8]
  inhibition of growth at 20 µM: 63%
